Results on 51 compounds are retold here after ChEMBL document CHEMBL3763056, “O-alkylhydroxylamines as rationally-designed mechanism-based inhibitors of indoleamine 2,3-dioxygenase-1” (Eur J Med Chem, 2016).

pIC50, pKi: −log10 of the molar value. The source made the active and inactive calls. No cut-off for these calls is given here.

Series [1] deals with T1, Indoleamine 2,3-dioxygenase 1 (Homo sapiens, UniProt P14902). Description: Inhibition of recombinant human IDO1 assessed as reduction in kynurenine production using L-tryptophan as substrate after 60 mins by microplate reader method.
Target sequence in this assay (P14902 whole entry): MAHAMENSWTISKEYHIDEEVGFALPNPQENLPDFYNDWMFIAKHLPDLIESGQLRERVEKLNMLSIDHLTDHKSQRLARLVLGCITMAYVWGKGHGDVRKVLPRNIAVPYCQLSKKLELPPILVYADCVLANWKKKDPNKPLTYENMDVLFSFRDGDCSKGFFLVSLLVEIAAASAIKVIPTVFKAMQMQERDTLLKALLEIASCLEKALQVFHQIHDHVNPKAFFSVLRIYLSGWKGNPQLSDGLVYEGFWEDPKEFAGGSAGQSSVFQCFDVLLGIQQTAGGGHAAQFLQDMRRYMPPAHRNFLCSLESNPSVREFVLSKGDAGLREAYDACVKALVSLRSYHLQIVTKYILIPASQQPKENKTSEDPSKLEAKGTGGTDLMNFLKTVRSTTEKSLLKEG
Series [2] has as its target T1, Indoleamine 2,3-dioxygenase 1. In words: Inhibition of recombinant human IDO1 assessed as reduction in kynurenine production using L-tryptophan as substrate after 60 mins by Michaelis-Menton plot analysis. An outline of the steps:
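Purified recombinant human IDO1 (~27 nM) in 50 mM potassium phosphate pH 6.5 with 40 mM ascorbate, 400 μg/ml catalase and 20 μM methylene blue. For IC50, L-Trp at 100 μM (Km 80 μM). For Ki, inhibitor dilutions matrixed with L-Trp dilutions. 60 min at 37 °C, TCA stop, 65 °C for 15 min, Ehrlich's reagent, A490.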
Target sequence in this assay (P14902 whole entry): as above

The test system of another series is HeLa. In words: Cytotoxicity against human HeLa cells assessed as cell viability upto 100 uM by sulforhodamine B assay. It counts as cell-based. The procedure, abridged:
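HeLa cells seeded at 10,000/well in DMEM + 10% FBS, IDO1 induced 24 h with IFNγ (100 ng/mL final), then compound serial dilutions in medium with 100 μM Trp for 24 h at 37 °C. Cells fixed with TCA 1 h at 4 °C, stained with 0.4% SRB 15 min, dye solubilized in 10 mM Tris; absorbance at 570 nm.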
A general note: In SRB staining, fixed cells bind dye roughly in proportion to their protein.

The target in a further series is Cytochrome P450 3A4 (Homo sapiens, UniProt P08684). In words: Inhibition of CYP3A4 (unknown origin). The series is classed as ADME.
The target in another series is T2, Catalase (Homo sapiens, UniProt P04040).
T2 sequence (P04040 whole entry): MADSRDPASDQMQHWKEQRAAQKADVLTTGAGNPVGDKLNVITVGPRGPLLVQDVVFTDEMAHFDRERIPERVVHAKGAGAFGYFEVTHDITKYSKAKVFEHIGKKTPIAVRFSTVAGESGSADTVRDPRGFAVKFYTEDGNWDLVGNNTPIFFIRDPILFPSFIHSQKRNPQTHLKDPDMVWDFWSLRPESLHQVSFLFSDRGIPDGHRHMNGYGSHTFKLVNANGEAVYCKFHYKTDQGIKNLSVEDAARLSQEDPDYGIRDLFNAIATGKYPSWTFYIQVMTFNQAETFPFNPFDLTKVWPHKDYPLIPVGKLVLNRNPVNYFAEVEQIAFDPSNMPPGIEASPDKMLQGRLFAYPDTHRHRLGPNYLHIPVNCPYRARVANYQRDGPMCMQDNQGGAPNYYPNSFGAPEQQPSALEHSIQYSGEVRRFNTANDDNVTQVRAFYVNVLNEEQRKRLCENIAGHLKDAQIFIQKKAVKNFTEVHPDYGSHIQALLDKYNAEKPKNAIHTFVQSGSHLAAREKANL
In words: Inhibition of catalase (unknown origin) using hydrogen peroxide as substrate.

Series [3] deals with T1, Indoleamine 2,3-dioxygenase 1. Description: Inhibition of IFN gamma induced human IDO1 in HeLa cells assessed as reduction in kynurenine production treated with 5-fold serial dilution beginning at 400 uM after 24 hrs by microtiter plate reader. It counts as cell-based. The procedure, abridged: (§1)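 HeLa cells seeded 10,000/well in DMEM + 10% FBS + 1% pen-strep; IDO1 induced with IFNγ (100 ng/mL final) for 24 h. Media discarded, wells rinsed, compound serial dilutions added in DMEM + 10% FBS with Trp adjusted to 100 μM. 24 h at 37 °C. TCA stop and fixation 1 h at 4 °C. Supernatant heated at 65 °C for 15 min, mixed with Ehrlich's reagent, read at 490 nm.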
Target sequence in this assay (P14902 whole entry): as the sequence (P14902 whole entry) above

Series [4] shares this target. Description: Inhibition of doxycycline-induced human IDO1 expressed in Trex cells assessed as reduction in kynurenine production treated with 5-fold serial dilution beginning at 400 uM after 24 hrs by microtiter plate reader. It counts as cell-based. An outline of the steps:
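T-Rex cells carrying tet-regulated human IDO1 cDNA seeded 10,000/well in DMEM + 10% FBS + 1% pen-strep; IDO1 induced with media containing 20 ng/mL doxycycline for 24 h. Media replaced by compound serial dilutions in DMEM + 10% FBS, Trp 100 μM. 24 h at 37 °C. TCA fixation, supernatant heated at 65 °C, Ehrlich's reagent, A490. Single run.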
Target sequence in this assay (P14902 whole entry): as the sequence (P14902 whole entry) above

Series [5] has the same target. The conditions noted are these: 110 to 990 nM.
Target sequence in this assay (P14902 whole entry, looked up): as the sequence (P14902 whole entry) above
The target is the same in series [6]. Description: Inhibition of IFN gamma induced human IDO1 in HeLa cells assessed as reduction in kynurenine production treated with 3-fold serial dilution beginning at 100 uM after 24 hrs by microtiter plate reader. It counts as cell-based. The procedure, abridged:
as §1
Target sequence in this assay (P14902 whole entry): as the sequence (P14902 whole entry) above

Sequence of Cytochrome P450 3A4 (P08684 whole entry): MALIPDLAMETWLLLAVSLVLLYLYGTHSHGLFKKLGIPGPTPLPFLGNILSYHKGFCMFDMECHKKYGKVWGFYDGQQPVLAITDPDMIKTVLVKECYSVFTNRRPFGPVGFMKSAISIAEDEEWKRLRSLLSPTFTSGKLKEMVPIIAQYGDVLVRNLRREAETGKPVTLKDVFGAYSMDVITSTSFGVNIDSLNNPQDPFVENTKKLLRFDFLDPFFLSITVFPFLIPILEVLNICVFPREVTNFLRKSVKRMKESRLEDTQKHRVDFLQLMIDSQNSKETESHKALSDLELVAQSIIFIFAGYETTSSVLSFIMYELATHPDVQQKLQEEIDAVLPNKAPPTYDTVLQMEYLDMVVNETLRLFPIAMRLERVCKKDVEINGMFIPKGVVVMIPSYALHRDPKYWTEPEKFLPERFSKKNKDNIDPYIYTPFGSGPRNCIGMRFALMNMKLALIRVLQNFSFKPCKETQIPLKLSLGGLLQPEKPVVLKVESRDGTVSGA

Usually pIC50 stands for the IC50 on a negative log10 scale, so that one unit is a factor of ten. Turning to `NOCc1ccc(C(F)(F)F)cc1`, the pIC50 in series [1] was 5.05.

Regarding `NOCc1ccccc1O`, the pIC50 in series [1] was 4.72.

Consider `COc1ccccc1CON`, for which, in series [1], the pIC50 was 5.27.

For `NOCc1ccc(Cl)cc1Cl`, the pIC50 in [1] is 6.20.

One may read the pKi as the negative decadic logarithm of the Ki, by convention in mol/L. In the case of `Cl.NOCc1ccc(I)cc1`, the pKi in series [2] was 6.79. Further, the Activity result with HeLa was “Non-toxic”. For the same compound, the negative-log IC50 (pIC50) was 6.66 in [1]; 5.14 against Cytochrome P450 3A4; less than 4.00 against Catalase; 7.09 in [3]; 6.74 in series [4]. Moreover, the inhibition entry in series [5] was “Active”.

With `COc1cccc(CON)c1`, the pIC50 in series [1] was 5.02.

For `NOCc1cccc(C(F)(F)F)c1`, the negative-log IC50 (pIC50) in [1] was 6.39.

As to `COc1ccc(CON)cc1`, the pIC50 in series [1] is 4.62.

On to `COc1ccc(OC)c(CON)c1`, for which the negative logarithm of the IC50 (pIC50) in [1] is 5.77.

As for `NOC(c1ccccc1)C1CC1` (stereo unspecified), the pIC50 in series [1] was 5.28.

`NOCc1ccccc1`: the pIC50 in [1] was 6.09.

As for `NOCc1ccc([N+](=O)[O-])cc1`, the pIC50 in series [1] was 5.57.

In the case of `NOCc1ccccc1Br`, the pIC50 in [1] is 5.80.

`NOCc1ccc(Cl)c(C(F)(F)F)c1`: in series [1], the pIC50 is 6.31.

Consider `NOCc1ccccc1Cl`, for which the pIC50 in series [1] was 6.20.

In the case of `NOCc1ccc(F)cc1F`, the pIC50 in series [1] is 5.85.

For `CC(C)c1ccc(CON)cc1`, the pIC50 in series [1] was 4.82.

In the case of `O=C(NO)c1ccccc1` [BENZOHYDROXAMATE], in series [1], the pIC50 was 4.80.

For `NOCc1cccc(Cl)c1Cl`, the pIC50 in series [1] is 6.35.

Turning to `NOCc1cc(F)cc(F)c1`, the pIC50 in series [1] was 5.47.

Turning to `NOCc1ccc(C(F)(F)F)cc1F`, the pIC50 in series [1] was 5.96.

On to `NOCc1cccc(Br)c1`, for which the pIC50 in [1] was 6.49.

On to `NOCc1cc(Cl)cc(Cl)c1`, for which the pIC50 in [1] is 6.05.

As for `NOCc1cccc(F)c1`, the pIC50 in [1] was 6.00.

Consider `NOCc1cc(C(F)(F)F)cc(C(F)(F)F)c1`, for which, in series [1], the pIC50 is 5.34.

As to `NOCc1ccc(-c2ccccc2)cc1`, the pIC50 in [1] is 4.92.

Regarding `NOCc1ccccc1I`, in [1], the pIC50 is 6.24.

In the case of `NOCc1ccc(Cl)cc1`, the pIC50 in series [1] is 5.89.

`ONc1ccccc1`: in series [1], the pIC50 is 5.04.

Turning to `NOCc1cc(C(F)(F)F)ccc1F`, in series [1], the pIC50 is 6.24.

Take `NOCc1cc(Br)cc(Br)c1`: the pIC50 in series [1] is 5.38.

As for `COc1cccc(CON)c1O`, the negative logarithm of the IC50 (pIC50) in series [1] is 4.26.

As for `Cc1cccc(CON)c1`, the pIC50 in series [1] is 5.57.

Regarding `NOC1CCCc2ccccc21` (stereo unspecified), in series [1], the pIC50 is 5.00.

Regarding `NOCc1ccc(O)cc1`, the pIC50 in [1] is 4.21.

With `NOCc1ccc(Br)cc1`, in [1], the pIC50 is 5.80.

For the compound `NOCc1ccc(F)cc1`, the pIC50 in series [1] is 6.01.

Turning to `NOCCCc1ccccc1`, the pIC50 in [1] was 4.09.

Regarding `NOC/C=C/c1ccccc1`, in series [1], the pIC50 was 5.15.

Regarding `Cl.NOCc1cccc(Cl)c1`, the pKi in series [2] was 6.81. Besides, the Activity entry with HeLa is “Non-toxic”. Besides, the pIC50 in [1] was 6.52; on Cytochrome P450 3A4, 4.82; at Catalase, less than 4.00; in series [3], 6.94; in series [4] it was 7.11; in [6], 6.87. The inhibition result in [5] was “Active”.

As for `NOCc1ccc(Cl)c(Cl)c1`, the pIC50 in [1] is 5.68.

For `NOCc1cccc(I)c1`, the pIC50 in [1] was 6.47.

Regarding `NNCc1ccccc1` [BENZYLHYDRAZINE], in series [1], the pIC50 is 4.15.

Take `NOCc1ccc(I)cc1Cl`: the pIC50 in [1] is 6.14.

For `NOC1Cc2ccccc2C1`, in series [1], the negative-log IC50 (pIC50) is 5.00.

With `ONCc1ccccc1`, the pIC50 in series [1] was 5.22.

Regarding `NOCc1ccccc1C(F)(F)F`, the pIC50 in series [1] was 5.60.

`NOCc1ccc(F)cc1C(F)(F)F`: in [1], the pIC50 is 5.62.

On to `NNc1ccccc1` [PHENYLHYDRAZINE], for which the pIC50 in series [1] was 6.64.

On to `NOCc1ccccc1F`, for which, in series [1], the pIC50 is 5.85.

Take `NOC1CCc2ccccc21` (stereo unspecified): in series [1], the pIC50 is 4.59.
